Measurements published in ChEMBL document CHEMBL4387724, “2-Pyridineformamide N(4)-ring incorporated thiosemicarbazones inhibit MCF-7 cells by inhibiting JNK pathway” (Bioorg Med Chem Lett, 2019).

Experiments:
MCF7 [1] = experiment: Cytotoxicity against human MCF7 cells assessed as reduction in cell growth incubated for 72 hrs by MTT assay; type: functional, cell-based; conditions: MCF7, 72 h
Method in brief: (§1)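 Cells grown in DMEM with 10% FBS and penicillin-streptomycin at 37 °C, 5% CO2, seeded at 3000 cells/well and attached overnight. Screening series given at 1, 3, 10, 100 μM; follow-up agent at 100 nM–3 μM; both 72 h, with 0.1% DMSO vehicle. MTT (5 mg/mL stock) added for 3 h at 37 °C, formazan dissolved in DMSO, absorbance read at 570 nm. Viability expressed as % of DMSO-treated wells from replicates.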

A-431 [2] = experiment: Cytotoxicity against human A431 cells assessed as reduction in cell growth incubated for 72 hrs by MTT assay; type: functional, cell-based; conditions: A-431, 72 h; method in brief: as §1
A-375 [3] = experiment: Cytotoxicity against human A375 cells assessed as reduction in cell growth incubated for 72 hrs by MTT assay; type: functional, cell-based; conditions: A-375, 72 h; method in brief: as §1
HeLa [4] = experiment: Cytotoxicity against human HeLa cells assessed as reduction in cell growth incubated for 72 hrs by MTT assay; type: functional, cell-based; method in brief: as §1
A-375 [5] = experiment: Cytotoxicity against human A375 cells assessed as reduction in cell growth at 1 uM incubated for 72 hrs by MTT assay relative to control; type: functional; conditions: A-375, 72 h, read-out: GI; method in brief: as §1
A-375 [6] = experiment: Cytotoxicity against human A375 cells assessed as reduction in cell growth at 3 uM incubated for 72 hrs by MTT assay relative to control; type: functional; conditions: A-375, 72 h, read-out: GI; method in brief: as §1
A-375 [7] = experiment: Cytotoxicity against human A375 cells assessed as reduction in cell growth at 10 uM incubated for 72 hrs by MTT assay relative to control; type: functional; conditions: A-375, 72 h, read-out: GI; method in brief: as §1
A-375 [8] = experiment: Cytotoxicity against human A375 cells assessed as reduction in cell growth at 30 uM incubated for 72 hrs by MTT assay relative to control; type: functional; conditions: A-375, 72 h, read-out: GI
A-375 [9] = experiment: Cytotoxicity against human A375 cells assessed as reduction in cell growth at 100 uM incubated for 72 hrs by MTT assay relative to control; type: functional; conditions: A-375, 72 h, read-out: GI; method in brief: as §1
A-431 [10] = experiment: Cytotoxicity against human A431 cells assessed as reduction in cell growth at 1 uM incubated for 72 hrs by MTT assay relative to control; type: functional; conditions: A-431, 72 h, read-out: GI; method in brief: as §1
A-431 [11] = experiment: Cytotoxicity against human A431 cells assessed as reduction in cell growth at 3 uM incubated for 72 hrs by MTT assay relative to control; type: functional; conditions: A-431, 72 h, read-out: GI; method in brief: as §1
A-431 [12] = experiment: Cytotoxicity against human A431 cells assessed as reduction in cell growth at 10 uM incubated for 72 hrs by MTT assay relative to control; type: functional; conditions: A-431, 72 h, read-out: GI; method in brief: as §1
A-431 [13] = experiment: Cytotoxicity against human A431 cells assessed as reduction in cell growth at 30 uM incubated for 72 hrs by MTT assay relative to control; type: functional; conditions: A-431, 72 h, read-out: GI
A-431 [14] = experiment: Cytotoxicity against human A431 cells assessed as reduction in cell growth at 100 uM incubated for 72 hrs by MTT assay relative to control; type: functional; conditions: A-431, 72 h, read-out: GI; method in brief: as §1
HeLa [15] = experiment: Cytotoxicity against human HeLa cells assessed as reduction in cell growth at 1 uM incubated for 72 hrs by MTT assay relative to control; type: functional; conditions: read-out: GI; method in brief: as §1
HeLa [16] = experiment: Cytotoxicity against human HeLa cells assessed as reduction in cell growth at 3 uM incubated for 72 hrs by MTT assay relative to control; type: functional; conditions: read-out: GI; method in brief: as §1
HeLa [17] = experiment: Cytotoxicity against human HeLa cells assessed as reduction in cell growth at 10 uM incubated for 72 hrs by MTT assay relative to control; type: functional; conditions: read-out: GI; method in brief: as §1
HeLa [18] = experiment: Cytotoxicity against human HeLa cells assessed as reduction in cell growth at 30 uM incubated for 72 hrs by MTT assay relative to control; type: functional; conditions: read-out: GI
HeLa [19] = experiment: Cytotoxicity against human HeLa cells assessed as reduction in cell growth at 100 uM incubated for 72 hrs by MTT assay relative to control; type: functional; conditions: read-out: GI; method in brief: as §1
MCF7 [20] = experiment: Cytotoxicity against human MCF7 cells assessed as reduction in cell growth at 1 uM incubated for 72 hrs by MTT assay relative to control; type: functional; conditions: MCF7, 72 h, read-out: GI; method in brief: as §1
MCF7 [21] = experiment: Cytotoxicity against human MCF7 cells assessed as reduction in cell growth at 3 uM incubated for 72 hrs by MTT assay relative to control; type: functional; conditions: MCF7, 72 h, read-out: GI; method in brief: as §1
MCF7 [22] = experiment: Cytotoxicity against human MCF7 cells assessed as reduction in cell growth at 10 uM incubated for 72 hrs by MTT assay relative to control; type: functional; conditions: MCF7, 72 h, read-out: GI; method in brief: as §1
MCF7 [23] = experiment: Cytotoxicity against human MCF7 cells assessed as reduction in cell growth at 30 uM incubated for 72 hrs by MTT assay relative to control; type: functional; conditions: MCF7, 72 h, read-out: GI
MCF7 [24] = experiment: Cytotoxicity against human MCF7 cells assessed as reduction in cell growth at 100 uM incubated for 72 hrs by MTT assay relative to control; type: functional; conditions: MCF7, 72 h, read-out: GI; method in brief: as §1

Cc1ccnc(/C(N)=N/NC(=S)N2CCN(c3ccccn3)CC2)c1
IC50 (MCF7 [1]): 12.3 µM
IC50 (A-431 [2]): 15.5 µM
IC50 (A-375 [3]): 0.78 µM
IC50 (HeLa [4]): 10.5 µM
inhibition of growth at 1 µM (A-375 [5]): 64.4%
inhibition of growth at 3 µM (A-375 [6]): 74.8%
inhibition of growth at 10 µM (A-375 [7]): 76%
inhibition of growth at 30 µM (A-375 [8]): 79.4%
inhibition of growth at 100 µM (A-375 [9]): 81%
inhibition of growth at 1 µM (A-431 [10]): 28.9%
inhibition of growth at 3 µM (A-431 [11]): 34.7%
inhibition of growth at 10 µM (A-431 [12]): 44%
inhibition of growth at 30 µM (A-431 [13]): 65.7%
inhibition of growth at 100 µM (A-431 [14]): 75.5%
inhibition of growth at 1 µM (HeLa [15]): 40.4%
inhibition of growth at 3 µM (HeLa [16]): 42.5%
inhibition of growth at 10 µM (HeLa [17]): 49.2%
inhibition of growth at 30 µM (HeLa [18]): 77%
inhibition of growth at 100 µM (HeLa [19]): 85.6%
inhibition of growth at 1 µM (MCF7 [20]): 21%
inhibition of growth at 3 µM (MCF7 [21]): 32.8%
inhibition of growth at 10 µM (MCF7 [22]): 32.1%
inhibition of growth at 30 µM (MCF7 [23]): 63.8%
inhibition of growth at 100 µM (MCF7 [24]): 63.4%

N/C(=N\NC(=S)N1CCSCC1)c1ccc(F)cn1
IC50 (MCF7 [1]): 21.4 µM
IC50 (A-431 [2]): 1.2 µM
IC50 (A-375 [3]): 0.9 µM
IC50 (HeLa [4]): 1.7 µM
inhibition of growth at 1 µM (A-375 [5]): 55.1%
inhibition of growth at 3 µM (A-375 [6]): 62.2%
inhibition of growth at 10 µM (A-375 [7]): 70.9%
inhibition of growth at 30 µM (A-375 [8]): 78.7%
inhibition of growth at 100 µM (A-375 [9]): 83.2%
inhibition of growth at 1 µM (A-431 [10]): 48.7%
inhibition of growth at 3 µM (A-431 [11]): 61.2%
inhibition of growth at 10 µM (A-431 [12]): 61.8%
inhibition of growth at 30 µM (A-431 [13]): 84.6%
inhibition of growth at 100 µM (A-431 [14]): 86.6%
inhibition of growth at 1 µM (HeLa [15]): 19.6%
inhibition of growth at 3 µM (HeLa [16]): 62.9%
inhibition of growth at 10 µM (HeLa [17]): 70.5%
inhibition of growth at 30 µM (HeLa [18]): 81.7%
inhibition of growth at 100 µM (HeLa [19]): 88.1%
inhibition of growth at 1 µM (MCF7 [20]): 30.6%
inhibition of growth at 3 µM (MCF7 [21]): 35.4%
inhibition of growth at 10 µM (MCF7 [22]): 38.1%
inhibition of growth at 30 µM (MCF7 [23]): 58.8%
inhibition of growth at 100 µM (MCF7 [24]): 65.7%
